Variants at the floor of the assay were thinned out.
B1: tRNA (parent)
chain: GUUCCGUUGGCGUAAUGGUAACGCGUCUCCCUCCUAAGGAGAAGACUGCGGGUUCGAGUCCCGUACGGAACG

Variants of: B1
Experiment: yeast fitness relative to wild type (ratio to wild type); higher = fitter; tRNA-Arg(CCU), competitive growth, 37 C, YPD
Method in brief: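 For this measurement, the tRNA-Arg(CCU) gene was varied by chemical synthesis at a 3% per-site mutation rate across 69 sites, and each variant was placed at the native genomic locus in Saccharomyces cerevisiae. The pooled strains went through a 24-hour competition in YPD at 37°C in six parallel replicates, with amplicons from start and end populations read by 100-nucleotide paired-end sequencing. Darwinian fitness relative to wild type followed from the change in each genotype's frequency. Genotypes needed ≥ 100 starting reads, and estimates < 0.5 were set to 0.5.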
With C5U C11G C49U C61A the yeast fitness was ≤ 0.5.
U3A U32A gave a yeast fitness of 0.74.
With U7C C33G U59C the yeast fitness was 0.59.
With A14U U28A G56C G67U the yeast fitness was ≤ 0.5.
With U16C U54A C66U the yeast fitness was ≤ 0.5.
Variant C5A A14U has a yeast fitness of 0.654.
For A20U A36G G67C A69C, the yeast fitness was ≤ 0.5.
In the case of G12A C46A, the yeast fitness is reported as 1.05.
In the case of U8C U28A A37G G41C, the yeast fitness is reported as ≤ 0.5.
Variant U16G U26A C34U G50A has a yeast fitness of 0.552.
Work on C5A C30A U64C yielded a yeast fitness of 0.547.
With C4U C61U A70G the yeast fitness was 0.777.
Variant A37C A43U A69U has a yeast fitness of 0.738.
With U35A C49U the yeast fitness was 0.761.
In the case of U13C C22G C24U A37C G51C C55U A69C A70U, the yeast fitness is reported as ≤ 0.5.
With C4A G25C U32A A40C the yeast fitness was ≤ 0.5.
Variant C4U A37C G38A has a yeast fitness of 0.613.
For G17A C61U C66U, the yeast fitness was 0.599.
In the case of G10A G17C C31U G44A C46A, the yeast fitness is reported as ≤ 0.5.
In the case of C27G A45U C55A, the yeast fitness is reported as ≤ 0.5.
In the case of G12A U19A G41A A42G G58U G63C, the yeast fitness is reported as ≤ 0.5.
With C4G G12U A14C C49U A65G the yeast fitness was 0.513.
A36C G48A showed a yeast fitness of 0.594.
With G68A A70G the yeast fitness was 0.885.
For C4G C27A C46U G58C A70C, the yeast fitness was ≤ 0.5.
With C5U A15G C22G G41A A45U U47A C62U A69U the yeast fitness was ≤ 0.5.
Variant C5G A40U has a yeast fitness of 0.876.
For C5U C34A C55G A69U, the yeast fitness was ≤ 0.5.
In the case of U16A G23C C29U C31G, the yeast fitness is reported as ≤ 0.5.
For U2A A15C G58C A69U, the yeast fitness was ≤ 0.5.
In the case of U16A C24U C34A A65G G67A, the yeast fitness is reported as ≤ 0.5.
Variant G38A A43G C46U C49U has a yeast fitness of 0.611.
C4U C5U showed a yeast fitness of 1.01.
With A21G U47A G68A the yeast fitness was 0.685.
Work on A40C C61A yielded a yeast fitness of 0.716.
In the case of U32G G51A C55G, the yeast fitness is reported as ≤ 0.5.
For U7G G48A A69C, the yeast fitness was 0.697.
In the case of U3A U32G G63C C66U, the yeast fitness is reported as ≤ 0.5.
With U3A G17C A20C U28A the yeast fitness was ≤ 0.5.
In the case of G18C C27U C55G A65G G68C, the yeast fitness is reported as ≤ 0.5.
With C27G C60U C61G the yeast fitness was 0.681.
With C4G C33G A65U the yeast fitness was 0.605.
For G10A A21U U53A C66U, the yeast fitness was ≤ 0.5.
Variant G10A C22A has a yeast fitness of 0.717.
With U3C C24U G56A the yeast fitness was 0.757.
With G12C C29G G48C the yeast fitness was ≤ 0.5.
For C11U A40U G67A, the yeast fitness was ≤ 0.5.
In the case of U8C C33U A36C A43G A57U, the yeast fitness is reported as ≤ 0.5.
C27G C46G showed a yeast fitness of 1.11.
In the case of G6A C34U A40G G68A, the yeast fitness is reported as ≤ 0.5.
With C4A A20U C34G C55G C60A the yeast fitness was ≤ 0.5.
In the case of U2C G25A A42U, the yeast fitness is reported as 0.561.
In the case of C5U C11U, the yeast fitness is reported as 0.889.
In the case of C29U U35A G38C A45U U59C, the yeast fitness is reported as ≤ 0.5.
Work on A37U A42C yielded a yeast fitness of 0.698.
With C5U U8A G68A the yeast fitness was 0.544.
With A14G C34U the yeast fitness was 0.62.
For C34A U54A G67A, the yeast fitness was ≤ 0.5.
In the case of C4A U35A U47C C49U C62A A69G, the yeast fitness is reported as ≤ 0.5.
In the case of A15C C33A, the yeast fitness is reported as 0.578.
For C5G C29G C46G, the yeast fitness was ≤ 0.5.
For C5A U35G C60U C62G A70G, the yeast fitness was ≤ 0.5.
For A14U A21G A45C U59C, the yeast fitness was ≤ 0.5.
For C5U U32G C33G, the yeast fitness was ≤ 0.5.
For C22A G51C A57U, the yeast fitness was 0.624.
A15G A45U G48A gave a yeast fitness of 0.636.
With U2A U13A U35G the yeast fitness was ≤ 0.5.
Variant C5U A20U A36G has a yeast fitness of 0.674.
With A43C A57C A69U the yeast fitness was ≤ 0.5.
For C33G A40U G56A, the yeast fitness was ≤ 0.5.
For C29G C49A U64A, the yeast fitness was ≤ 0.5.
Work on A21U U59A yielded a yeast fitness of 0.587.
In the case of C5A A45U G48A G56A, the yeast fitness is reported as 0.706.
U3G A40U A45U gave a yeast fitness of 0.585.
In the case of G18A G23A A43C U59A, the yeast fitness is reported as ≤ 0.5.
With U7A U8C G17A C27G C29U U32C A43C G52A the yeast fitness was ≤ 0.5.
Work on G44C G50A A69U yielded a yeast fitness of 0.63.
U3A A69U showed a yeast fitness of 0.999.
A14C U26A C34U C55G gave a yeast fitness of 0.519.
A14G C30U C46U G50A A69G gave a yeast fitness of 0.704.
C5A A40U gave a yeast fitness of 0.849.
In the case of C30A A69G, the yeast fitness is reported as 0.915.
In the case of C49G G58A C66G, the yeast fitness is reported as 0.564.
With C22U U32G C34U G38U A40G C55G A70U the yeast fitness was ≤ 0.5.
With U7A G44C C61A C62U C66U the yeast fitness was ≤ 0.5.
For C33A U54G A70C, the yeast fitness was ≤ 0.5.
For U8A C29U C31A G38A, the yeast fitness was ≤ 0.5.
In the case of C5U C29A A69C, the yeast fitness is reported as ≤ 0.5.
For G18A G25A C46U U59C G68A, the yeast fitness was ≤ 0.5.
With A37G C49A G56A the yeast fitness was 0.607.
Work on A15C A20G G51A C55G yielded a yeast fitness of 0.532.
For C5U G25A U26A G56C A65C, the yeast fitness was ≤ 0.5.
With A21U C33G A42G G44A C61U C66U the yeast fitness was ≤ 0.5.
In the case of A14G C34G A43C C62U, the yeast fitness is reported as ≤ 0.5.
Variant A40U A43C G52A has a yeast fitness of 0.667.
For U8C A14U C30A C61U C62A A70G, the yeast fitness was 0.532.
U2C C4A G18C G63A showed a yeast fitness of 0.633.
A20C U53C gave a yeast fitness of 0.717.
In the case of G9C A14C A15U G23A C34A, the yeast fitness is reported as ≤ 0.5.
Work on U32C C55U C62U yielded a yeast fitness of 0.653.
For A42G C49U U59C C61U, the yeast fitness was ≤ 0.5.
With C29G C49G C55A the yeast fitness was ≤ 0.5.
U2C A14G G18A U32A G44A A65C showed a yeast fitness of 0.539.
For U2A C4U, the yeast fitness was 0.965.
With U2G C4U A36G A45U the yeast fitness was 0.537.
For A43C C46A G67A, the yeast fitness was 0.538.
For C24G G56C U59C, the yeast fitness was ≤ 0.5.
With G9A C11A C22G U35C the yeast fitness was ≤ 0.5.
In the case of C27G A65U A70G, the yeast fitness is reported as 0.575.
With C33G C60G the yeast fitness was ≤ 0.5.
With U3G C5U U26A G38A C62U A70U the yeast fitness was ≤ 0.5.
In the case of A42G C49G U54C G63C, the yeast fitness is reported as 0.524.
G39C A43U U53C showed a yeast fitness of 0.606.
In the case of C4G A14C C24U C49U, the yeast fitness is reported as ≤ 0.5.
For A14G G17A G23A U28G, the yeast fitness was ≤ 0.5.
In the case of C34U G51U C60U C62U A65C A69G, the yeast fitness is reported as ≤ 0.5.
With G6C G38C C60A the yeast fitness was ≤ 0.5.
For U8A G17A C31U C33U C34U C46G C62A, the yeast fitness was ≤ 0.5.
C4G U32A showed a yeast fitness of 0.864.
Variant C11U C24G C33A A40C U53C has a yeast fitness of 0.626.
In the case of C11U C22G G52C G56C, the yeast fitness is reported as ≤ 0.5.
In the case of A15U C27A A65C G67A A69C, the yeast fitness is reported as ≤ 0.5.
In the case of G10C C22G C33U A36C A40U, the yeast fitness is reported as ≤ 0.5.
G6C A45C G67C gave a yeast fitness of 0.536.
For U8C C34A C61G G68C, the yeast fitness was ≤ 0.5.
With U7G C61A the yeast fitness was 0.708.
With U3A U19G G25A G67A the yeast fitness was 0.56.
For C29G A36G G38A A45G, the yeast fitness was ≤ 0.5.
U35C A40G showed a yeast fitness of 0.711.
With A14U U26A C66A the yeast fitness was ≤ 0.5.
With G10C C55U G56A the yeast fitness was ≤ 0.5.
In the case of A37G C46U C62G, the yeast fitness is reported as 0.533.
With U13A A20C C34U G50C A69U the yeast fitness was ≤ 0.5.
With G12A A15G G48C A57U the yeast fitness was ≤ 0.5.
For C4U C60G G63C, the yeast fitness was ≤ 0.5.
For C27G C30U G39C A40U G44C U47A G48A, the yeast fitness was ≤ 0.5.
With C11U U28C C29G A57G the yeast fitness was ≤ 0.5.
For C27G U28A C30G C31U G68C A70C, the yeast fitness was ≤ 0.5.
Work on G17C U26C C46U A65U yielded a yeast fitness of 0.558.
In the case of G18C G23A C61U, the yeast fitness is reported as ≤ 0.5.
In the case of U3A G23C C46A C49A C61G, the yeast fitness is reported as ≤ 0.5.
C5U A43U C66U gave a yeast fitness of 0.68.
For U2A C4U A69U, the yeast fitness was 0.787.
With G6C G50C A69U the yeast fitness was 0.554.
For C24A A43U G50A G67A, the yeast fitness was ≤ 0.5.
For C5G U16C G39C A57U, the yeast fitness was ≤ 0.5.
In the case of C11G C29U C46G, the yeast fitness is reported as ≤ 0.5.
In the case of A15U C29G G48A A69U, the yeast fitness is reported as ≤ 0.5.
U32C C34U A45U gave a yeast fitness of 0.662.
Variant C4U A21G C46A G68C has a yeast fitness of 0.544.
With C22G C31A A43G A57C A65U the yeast fitness was ≤ 0.5.
In the case of A14U A21U C29G C46U, the yeast fitness is reported as ≤ 0.5.
With G9A C49U A69U the yeast fitness was 0.785.
In the case of U3G C11U U35A G38A C66U, the yeast fitness is reported as ≤ 0.5.
In the case of A45C G50A A65U, the yeast fitness is reported as 0.643.
With A20C G63A the yeast fitness was 0.843.
In the case of U26G U53A C55U C61A, the yeast fitness is reported as ≤ 0.5.
In the case of C30A A36G A65G, the yeast fitness is reported as 0.648.
C46A U59C showed a yeast fitness of 0.898.
For C4A C33A A40U, the yeast fitness was 0.522.
With A37C C46U U53C the yeast fitness was ≤ 0.5.
U54G G68A gave a yeast fitness of 0.541.
For U13C G18A C46G U47A C49U C55G A57C, the yeast fitness was ≤ 0.5.
With A20G C22U A43G the yeast fitness was 0.624.
In the case of G6C U16A G18C C22G G52C G68A, the yeast fitness is reported as ≤ 0.5.
A15G C66A gave a yeast fitness of 0.657.
In the case of G41C U59A, the yeast fitness is reported as 0.801.
